The values that follow come from ChEMBL document CHEMBL1121856, “Sulfur analogues of psychotomimetic agents. Monothio analogues of mescaline and isomescaline” (J Med Chem, 1981).

Series [1] addresses T1, monoamine oxidase (bovine plasma amine oxidase) (Bos taurus, UniProt P21398+P56560).
T1 sequence (P56560 whole entry): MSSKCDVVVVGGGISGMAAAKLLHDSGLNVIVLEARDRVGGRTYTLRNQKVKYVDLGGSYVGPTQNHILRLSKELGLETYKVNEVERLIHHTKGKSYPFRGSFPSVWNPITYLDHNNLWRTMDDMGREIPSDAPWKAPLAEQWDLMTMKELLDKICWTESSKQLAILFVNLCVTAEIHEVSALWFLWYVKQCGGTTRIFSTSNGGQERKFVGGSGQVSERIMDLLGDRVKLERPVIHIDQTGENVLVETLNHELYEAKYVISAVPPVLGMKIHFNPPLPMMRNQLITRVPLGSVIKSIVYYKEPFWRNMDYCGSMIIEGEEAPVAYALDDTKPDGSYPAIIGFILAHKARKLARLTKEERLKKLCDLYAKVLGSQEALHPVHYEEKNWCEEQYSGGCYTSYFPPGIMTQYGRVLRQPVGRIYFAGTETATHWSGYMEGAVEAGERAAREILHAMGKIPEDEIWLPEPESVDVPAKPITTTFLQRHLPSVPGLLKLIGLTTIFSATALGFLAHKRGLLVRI
T1 sequence (P21398 whole entry): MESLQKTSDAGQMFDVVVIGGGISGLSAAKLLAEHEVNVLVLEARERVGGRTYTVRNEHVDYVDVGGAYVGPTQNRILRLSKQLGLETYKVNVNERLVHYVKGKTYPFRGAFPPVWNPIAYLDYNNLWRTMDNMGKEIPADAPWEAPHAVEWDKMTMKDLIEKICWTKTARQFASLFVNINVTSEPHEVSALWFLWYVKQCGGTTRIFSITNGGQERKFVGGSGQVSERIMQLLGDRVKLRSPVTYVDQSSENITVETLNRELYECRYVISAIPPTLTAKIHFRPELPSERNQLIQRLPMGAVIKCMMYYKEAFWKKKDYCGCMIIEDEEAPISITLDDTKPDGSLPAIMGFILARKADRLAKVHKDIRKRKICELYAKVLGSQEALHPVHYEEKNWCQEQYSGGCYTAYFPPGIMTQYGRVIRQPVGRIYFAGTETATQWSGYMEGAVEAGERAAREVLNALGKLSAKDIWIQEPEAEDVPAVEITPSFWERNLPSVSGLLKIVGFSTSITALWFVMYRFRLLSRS
The series is described as follows: In vitro bovine plasma monoamine oxidase deamination without semicarbazide. The conditions noted are these: cattle, read-out: MAO deamination. The series is classed as cell-free. The procedure, abridged:
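Amines at 50 μM in 0.1 M phosphate buffer, pH 7.4, with 0.01 unit bovine plasma MAO, no semicarbazide, in duplicate, 1 h at 37 °C. Stopped with 0.5 N NaOH, internal standard added, extracted into CH2Cl2. Remaining amine measured by GC (OV-101, 185 °C) as heptafluorobutyryl derivatives, quantitated by peak-height ratio against standards prepared without enzyme.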

The species named for the next series is Homo sapiens. The series is described as follows: Compound was tested for the psychotropic effect in human (activity is expressed in mescaline unit). The series is classed as functional. The procedure, abridged: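 Healthy adult volunteers (32–65 y, experienced with psychotropic drugs) received the hydrochloride orally. Dosing began at 2 mg and rose in small increments (1.6:1) at trials spaced about 1 week apart until an effective level was found. Mescaline units are the effective dose of mescaline divided by that of the compound, both determined in man. A "less than" value means no activity at doses that would give that MU.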

The target in series [2] is T1, monoamine oxidase (bovine plasma amine oxidase). As to the kind of experiment: In vitro bovine plasma monoamine oxidase deamination with semicarbazide. The note with it: cattle, with semicarbazide (concentration not stated), read-out: MAO deamination. In kind it is cell-free. The method in brief: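 Amines at 50 μM in 0.1 M phosphate buffer, pH 7.4, with 0.01 unit bovine plasma MAO and 50 μM semicarbazide, in duplicate, 1 h at 37 °C. Stopped with 0.5 N NaOH, internal standard added, extracted into CH2Cl2. Remaining amine measured by GC as heptafluorobutyryl derivatives, quantitated by peak-height ratio against enzyme-free standards.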

With `COc1ccc(CCN)c(OC)c1OC`, the results for the metabolised in series [1] and in series [2] were 55% and 4%, respectively. This compound returned a Human potency in the series filed under Homo sapiens below 1 MU.
As to `COc1cc(CCN)cc(SC)c1OC`, the metabolised in series [1] turned out to be 60%. The Human potency in the series listed under Homo sapiens is 6 MU.
As for `COc1ccc(CCN)c(OC)c1SC`, the metabolised in series [1] is 31%. This compound also showed a Human potency in the series listed under Homo sapiens below 2 MU.
For `COc1cc(CCN)cc(OC)c1OC` [MESCALINE], the metabolised in series [1] stood at 21%; in series [2] it was 1%. In addition, the Human potency in the series filed under Homo sapiens was found to be 1 MU.
For `COc1ccc(CCN)cc1OC` the same measures were 64%, 16% and below 1 MU.
`COc1c(CCN)ccc(SC)c1OC`: in series [1], the metabolised was 40%. The same compound registered a Human potency in the series filed under Homo sapiens below 2 MU.
For `COc1cc(CCN)cc(OC)c1SC` the same measures were 56% and 12 MU.
`COc1ccc(CCN)c(SC)c1OC`: the metabolised turned out to be 78% in series [1] and 10% in series [2]. This compound also came in with a Human potency in the series listed under Homo sapiens below 2 MU.
